Key:
Settings in all cases: in vivo
[1] = system: Rattus norvegicus; assay: AUC (0 to 4 hrs) in wild-type Sprague-Dawley rat treated with loperamide at 10 mg/kg, po by LC-MS/MS analysis; type: ADME, organism-based, Plasma; parameters: time < 4 hr, dose 10 mg/kg, route oral
[2] = system: Rattus norvegicus; assay: Ratio of AUC (0 to 4 hrs) for metabolite to AUC (0 to 4 hrs) for parent compound in MDR1A knockout Sprague-Dawley rat at 10 mg/kg, po by LC-MS/MS analysis; type: ADME, organism-based; parameters: dose 10 mg/kg, route oral
[3] = system: Rattus norvegicus; assay: AUC (0 to 4 hrs) in MDR1A knockout Sprague-Dawley rat treated with loperamide at 10 mg/kg, po by LC-MS/MS analysis; type: ADME, organism-based, Plasma; parameters: time < 4 hr, dose 10 mg/kg, route oral
[4] = system: Rattus norvegicus; assay: Cmax in BCRP knockout Sprague-Dawley rat treated with loperamide at 10 mg/kg, po by LC-MS/MS analysis; type: ADME, organism-based; parameters: dose 10 mg/kg, route oral
Method in brief: (§1)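 Male Sprague-Dawley rats (knockout or wild type matched for age and weight), femoral artery and vein cannulated, at least 2 days recovery. Crossover design: IV bolus 1 mg/kg on day 0 (saline with 0.2 M equivalents HCl), oral gavage 10 mg/kg on day 3 (water with 0.2 M equivalents HCl). Arterial plasma sampled to 24 h (Mdr1a oral arm to 4 h). Analysed by LC-MS/MS and noncompartmental analysis.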

[5] = system: Rattus norvegicus; assay: Ratio of AUC (0 to 4 hrs) for metabolite to AUC (0 to 4 hrs) for parent compound in MRP2 knockout Sprague-Dawley rat at 10 mg/kg, po by LC-MS/MS analysis; type: ADME, organism-based; parameters: dose 10 mg/kg, route oral
[6] = system: Rattus norvegicus; assay: Ratio of AUC (0 to 4 hrs) for metabolite to AUC (0 to 4 hrs) for parent compound in wild-type Sprague-Dawley rat at 10 mg/kg, po by LC-MS/MS analysis; type: ADME, organism-based; parameters: dose 10 mg/kg, route oral
[7] = system: Rattus norvegicus; assay: Cmax in wild-type Sprague-Dawley rat treated with loperamide at 10 mg/kg, po by LC-MS/MS analysis; type: ADME, organism-based; parameters: dose 10 mg/kg, route oral; method in brief: as §1
[8] = system: Rattus norvegicus; assay: AUC (infinity) in MRP2 knockout Sprague-Dawley rat treated with loperamide at 10 mg/kg, po by LC-MS/MS analysis; type: ADME, organism-based, Plasma; parameters: time infinity, dose 10 mg/kg, route oral; method in brief: as §1
[9] = system: Rattus norvegicus; assay: Cmax in MDR1A knockout Sprague-Dawley rat treated with loperamide at 10 mg/kg, po by LC-MS/MS analysis; type: ADME, organism-based; parameters: dose 10 mg/kg, route oral; method in brief: as §1
[10] = system: Rattus norvegicus; assay: Cmax in MRP2 knockout Sprague-Dawley rat treated with loperamide at 10 mg/kg, po by LC-MS/MS analysis; type: ADME, organism-based; parameters: dose 10 mg/kg, route oral; method in brief: as §1
[11] = system: Rattus norvegicus; assay: AUC (infinity) in BCRP knockout Sprague-Dawley rat treated with loperamide at 10 mg/kg, po by LC-MS/MS analysis; type: ADME, organism-based, Plasma; parameters: time infinity, dose 10 mg/kg, route oral; method in brief: as §1
[12] = system: Rattus norvegicus; assay: AUC (infinity) in wild-type Sprague-Dawley rat treated with loperamide at 10 mg/kg, po by LC-MS/MS analysis; type: ADME, organism-based, Plasma; parameters: time infinity, dose 10 mg/kg, route oral; method in brief: as §1
[13] = system: Rattus norvegicus; assay: Ratio of AUC (0 to 4 hrs) for metabolite to AUC (0 to 4 hrs) for parent compound in BCRP knockout Sprague-Dawley rat at 10 mg/kg, po by LC-MS/MS analysis; type: ADME, organism-based; parameters: dose 10 mg/kg, route oral

CNC(=O)C(CCN1CCC(O)(c2ccc(Cl)cc2)CC1)(c1ccccc1)c1ccccc1
AUC [1]: 427 ng.Eq.hr/ml
Ratio AUC [2]: 1
AUC [3]: 635 ng.Eq.hr/ml
Cmax [4]: 150 ng.Eq/ml
Ratio AUC [5]: 3.5
Ratio AUC [6]: 2.3
Cmax [7]: 158 ng.Eq/ml
AUC [8]: 3658 ng.Eq/ml
Cmax [9]: 193 ng.Eq/ml
Cmax [10]: 109 ng.Eq/ml
AUC [11]: 3256 ng.Eq.hr/ml
AUC [12]: 1875 ng.Eq.hr/ml
Ratio AUC [13]: 3.3
